Screens from PubChem.
This is a sample that favours compounds with a hit; in the whole collection about 0.77% have one here.
bIAP act: bovine intestinal alkaline phosphatase activators, primary screen, biochemical, bovine IAP, CDP-star luminescence; alkaline phosphatase, intestinal [Bos taurus]; purified bovine IAP, 30 min; stronger effect = higher value; fold of DMSO-control signal, blank-subtracted; activation factor at 20 µM; 200,000 tested, 0.17% active; AID 1016, 2008;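 active = activation factor of 2 or more at 20 µM, a signal rise over negative controls twice the positive control's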
mIAP block: inhibitors of mouse IAP, primary screen, biochemical, luminescence, uHTS; 330,000 tested, 0.2% active; inhibition, % at 10 µM; AID 2806, 2010; purified mouse IAP, CDP-Star luminescence, 30 min;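 active = inhibition of at least 40% at 10 µM in the primary screen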;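 also: plate controls were DMSO with enzyme for no effect and no enzyme wells for full effect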
hIAP block: human IAP inhibitors, primary screen, biochemical, luminescence, uHTS. Intestinal-type alkaline phosphatase (Homo sapiens), P09923. AID 2544, 2010. 330,000 tested, 0.12% active. purified IAP, CDP-Star luminescence, 30 min. inhibition, % at 10 µM;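 active = inhibition reaching a set limit with compound at 10 µM in the primary screen, cut at about 35% in these data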;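 also: plate controls were DMSO wells with enzyme for no effect and no-enzyme buffer wells for full effect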
Target sequence (P09923 whole entry, looked up): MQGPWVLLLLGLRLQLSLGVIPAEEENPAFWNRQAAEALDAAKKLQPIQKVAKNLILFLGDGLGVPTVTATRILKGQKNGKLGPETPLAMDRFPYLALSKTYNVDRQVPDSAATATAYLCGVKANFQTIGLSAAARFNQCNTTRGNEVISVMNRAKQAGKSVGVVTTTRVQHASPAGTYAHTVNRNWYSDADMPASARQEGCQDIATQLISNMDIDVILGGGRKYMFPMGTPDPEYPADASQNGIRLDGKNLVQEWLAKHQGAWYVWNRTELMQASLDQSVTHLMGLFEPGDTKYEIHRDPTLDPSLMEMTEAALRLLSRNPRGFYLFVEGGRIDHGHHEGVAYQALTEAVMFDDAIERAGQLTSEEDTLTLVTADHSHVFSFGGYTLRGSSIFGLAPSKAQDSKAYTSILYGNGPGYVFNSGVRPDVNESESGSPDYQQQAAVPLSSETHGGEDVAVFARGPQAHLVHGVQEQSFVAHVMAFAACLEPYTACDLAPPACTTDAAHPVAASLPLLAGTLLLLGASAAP
hIAP activ: human IAP activators, primary screen, biochemical, luminescence, uHTS; Intestinal-type alkaline phosphatase (Homo sapiens), P09923; purified human IAP, CDP-Star luminescence, 30 min; stronger effect = higher value; 1 = vehicle-only enzyme, 0 = enzyme-free background; activation factor at 10 µM; 330,000 tested, 0.16% active;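 active = activation factor of the enzyme at least 2-fold when tested at 20 µM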
bIAP inhibitor: bovine intestinal alkaline phosphatase inhibitors, primary screen, selectivity assay for TNAP inhibitor project, biochemical, bovine IAP, CDP-star luminescence; 190,000 tested, under 10 active; inhibition, % at 20 µM; alkaline phosphatase, intestinal [Bos taurus]; purified bovine IAP, 30 min;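 active = over 50% inhibition of intestinal alkaline phosphatase at 20 µM in the single-dose screen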
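Assay system – bovine IAP enzyme · Quantity – bovine IAP at 1/65,000,000 final dilution · Detection – CDP-star luminescence signal · Times – 30 min reaction at room temperature · Also added – CDP-star substrate at 30 µM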
mIAP act: activators of mouse IAP, primary screen, biochemical, luminescence, uHTS; activation factor at 10 µM; 330,000 tested, 0.24% active; AID 2805, 2010; muIAP, CDP-Star luminescence, 30 min; stronger effect = higher value; 1 = vehicle-only enzyme signal, 0 = enzyme-free wells; intestinal alkaline phosphatase [Mus musculus];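 active = activation factor of at least 2 at 20 µM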
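System: mouse IAP enzyme. Reagent: CDP-Star chemiluminescent phosphatase substrate. Benchmarks: DMSO wells, no-enzyme wells. Times: 30 min enzyme-substrate-compound incubation at room temperature. Detection: luminescence from enzymatic CDP-Star hydrolysis. Doses: test compounds delivered from DMSO solution.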
* marks the source's active call; other numbers are inactive results; i = inactive; nt = no result given.

SMILES | bIAP act | mIAP block | hIAP block | hIAP activ | bIAP inhibitor | mIAP act
N#C/C(=C(/O)COC(=O)CSc1ccc2ccccc2c1)c1nc2ccccc2[nH]1 | 0.6 | 22 | -143 | 2.4* | 43 | 0.78
CCCCCCOc1ccc(C(=O)NCCCn2ccnc2)cc1 | 2* | -17 | -37 | 1.4 | -101 | 1.2
FC(F)(F)c1ccc(NC(=S)NC2CCCCC2)cc1 | 1 | -167 | -5 | 1 | 2 | 2.7*
CS(=O)c1ccccc1COC(=O)Nc1cccc(Cl)c1 (centres undefined) | 1 | -16 | 20 | 0.81 | -3 | 1.2
CCn1c(C(O)c2cc(OC)c(OC)c(OC)c2)nc2ccccc21 (centres undefined) | nt | -6 | -11 | 1.1 | nt | 1.1
O=C(O)C1C2CCC(O2)C1C(=O)Nc1cnn(Cc2ccccc2)c1 (centres undefined) | 1 | -1 | 6 | 0.94 | 2 | 1
CC(C)COc1ccc(CNC(=S)Nc2ccccc2)cc1Cl | nt | -149 | -33 | 1.3 | nt | 2.5*
COC(=O)C1CN(C(=O)COc2ccc(Cl)c(C)c2)c2ccccc2O1 (centres undefined) | nt | 3 | -17 | 1.2 | nt | 0.97
CC1CC(C)CN(C(=O)c2ccc(S(=O)(=O)N3CC(C)CC(C)C3)cc2)C1 (centres undefined) | nt | 6 | 9 | 0.91 | nt | 0.94
COC(=O)c1ccc(N2CCOCC2)c(NC(=O)Nc2cccc(OC)c2)c1 | 1 | -23 | 0 | 1 | -1 | 1.2
Cc1nnsc1C(=O)N/N=C/c1ccccc1 | 5.5* | 2 | -26 | 1.3 | -450 | 0.98
CCN(CC(=O)Nc1c(F)cccc1F)C(=O)c1csc2c1CCCC2 | nt | -6 | -1 | 1 | nt | 1.1
Cc1nn(C)c(C(=O)NC(=S)Nc2ccccc2Br)c1Cl | nt | 5 | 15 | 0.85 | nt | 0.95
C[C@H](CO)N1C[C@H](C)[C@@H](CN(C)C(=O)Nc2ccc3c(c2)OCO3)Oc2ccc(NC(=O)Nc3ccc4c(c3)OCO4)cc2C1=O | nt | -139 | -15 | 1.2 | nt | 2.4*
COc1ccc(S(=O)(=O)N(C)C[C@H]2Oc3ccc(NC(=O)C4CCCCC4)cc3C(=O)N([C@H](C)CO)C[C@@H]2C)cc1 | nt | -37 | 0 | 1 | nt | 1.4
CCCOc1ccc(CNC(=S)NCc2ccc(OC(C)C)cc2)cc1 | 1 | -315 | -22 | 1.2 | -2 | 4.2*
O=C(CSCc1ccco1)c1ccc(Cl)s1 | 0.9 | 45* | 1 | 0.99 | 13 | 0.55
C[C@H](CO)N1C[C@H](C)[C@@H](CN(C)S(=O)(=O)c2cccs2)Oc2ccc(NC(=O)Nc3ccc4c(c3)OCO4)cc2C1=O | nt | -116 | 2 | 0.98 | nt | 2.2*
Clc1ccc(/C=N/Nc2ncnc3nc[nH]c23)cc1 | nt | -1 | -123 | 2.2* | nt | 1
Cc1ccc(S(=O)(=O)N(C)C)cc1NC(=S)NC12CC3CC(CC(C3)C1)C2 | 0.3 | nt | nt | nt | nt | nt
Cc1c(CCOC(=O)C23CC4CC(CC(C)(C4)C2)C3)sc[n+]1Cc1ccccc1 | 0.6 | 43* | 5 | 0.95 | 36 | 0.57
CCOCCCNC(=O)C(c1ccc(OC)cc1)N(Cc1cccs1)C(=O)c1ccccn1 (centres undefined) | 1.1 | -18 | -16 | 1.2 | -13 | 1.2
O=C1CC(=O)N(Cc2cccs2)C(=O)N1 | 1 | 1 | 14 | 0.86 | 4 | 0.99
S=C1NCCC12C(=S)Nc1ccccc12 (centres undefined) | nt | 6 | 12 | 0.89 | nt | 0.94
CC(NC(=O)CN(C)Cc1nc2ccccc2c(=O)[nH]1)c1ccccc1 (centres undefined) | 2.1* | -1 | -92 | 1.9 | -115 | 1
SMILES | bIAP act | mIAP block | hIAP block | hIAP activ | bIAP inhibitor | mIAP act
CCc1ccc(CNC(=O)CCCC(=O)n2nc(C)c3ccccc32)cc1 | nt | -6 | -38 | 1.4 | nt | 1.1
C[C@@H](C(=O)Nc1ccc2ccccc2c1)[C@@H]1C[C@@]1(C)[C@@H](NC(=O)c1ccccc1)c1ccccc1 | 0.9 | -132 | 8 | 0.92 | 11 | 2.3*
Cc1ccc(Cl)cc1NC(=S)NCCCSC1CCCCC1 | 0.4 | -211 | -4 | 1 | nt | 3.1*
COc1cc(NC(=S)NCCC(c2ccccc2)c2ccccc2)c(OC)cc1Cl | 1 | -248 | 1 | 0.99 | 2 | 3.5*
O=C(Nc1ccc2ccccc2c1)c1cn(-c2ccccc2)nc1-c1cccs1 | 1 | -114 | 13 | 0.87 | -2 | 2.1*
Cc1cc(OCC(=O)Nc2cccc(S(=O)(=O)N3CCCCC3)c2)ccc1Cl | nt | -207 | 0 | 1 | nt | 3.1*
FC(F)Sc1ccc(NC(=S)NC2CCCCC2)cc1 | 0.7 | -123 | -11 | 1.1 | 26 | 2.2*
CC(=O)c1ccc(S(=O)(=O)N2CCN(C(=O)CSc3ccc(F)cc3)CC2)cc1 | nt | -9 | 0 | 1 | nt | 1.1
COc1ccc(-n2cc(C(=O)Nc3cc([N+](=O)[O-])ccc3OC)c3ccccc3c2=O)cc1 | 0.9 | 3 | -10 | 1.1 | 7 | 0.97
CCOC(=O)c1sc(NC(=O)Nc2cccc(Cl)c2)cc1C | 1 | -104 | -12 | 1.1 | -1 | 2*
O=C(Nc1ccc(Cl)cc1)Nc1ccc(-c2cnco2)cc1 | nt | -105 | 6 | 0.94 | nt | 2*
O=C(CN1CCN(C(=O)c2ccco2)CC1)Nc1ccccc1 | nt | 1 | -4 | 1 | nt | 0.99
Cc1cccc(NC(=O)c2cn(-c3ccccc3)nc2-c2ccccc2)c1 | 0.9 | -159 | -9 | 1.1 | 6 | 2.6*
O=Cc1c[nH]c2cccc(OCc3ccccc3)c12 | nt | 2 | 11 | 0.89 | nt | 0.98
CC(C)N(Cc1nc2ccccc2[nH]1)C(C)C | 1 | -1 | 9 | 0.91 | 3 | 1
CC(=O)Nc1ccc(NC(=O)Nc2ccc3c(c2)N(C)C(=O)CS3)cc1 | 1 | -36 | 6 | 0.94 | -2 | 1.4
Cc1cc(/C=N/n2cnnc2)c(C)n1-c1ccc(OCc2ccc(Cl)cc2Cl)cc1 | 2.5* | -18 | -23 | 1.2 | -148 | 1.2
COc1ccc(C2=NOC(Cn3nc(-c4ccccc4)cc3C(=O)NCc3cccs3)C2)cc1 (centres undefined) | nt | -187 | 10 | 0.9 | nt | 2.9*
C#CCOCCOCCOCCNc1nc(N2CCN(C(=O)[C@H](Cc3cc4ccccc4[nH]3)n3cc([C@@H](N)CC(C)C)nn3)CC2)nc(N2CCN(C(=O)[C@H](Cc3cc4ccccc4[nH]3)n3cc([C@@H](N)CC(C)C)nn3)CC2)n1 | 3.2* | -109 | -12 | 1.1 | -220 | 2.1*
C/C(=N/NC(=O)c1ccc(Br)o1)c1cccc(NC(=O)c2ccc(F)cc2)c1 | nt | 14 | 3 | 0.97 | nt | 0.86
